Measurements from different studies.
Each line is one published result; the experiments were not run side by side.
Cell line: MDA-MB-231
Effect on: cell growth or viability

With `COc1cc2c3c(n(CCCNC(C)C)c(=O)c2cc1OC)-c1nc2c(cc1C3=O)OCO2` the IC50 was 0.644 µM (MTS; 72 h).
With `COc1ccccc1CNC[C@@](C)(O)[C@@H]1CC[C@@H](C)C[C@H]1OCc1ccccc1` the inhibition was 87.6% (MTT; 30 µM; 72 h).
The IC50 of `O=C(C=Cc1ccccc1)Nc1cc(-c2ccnc(N3CCOCC3)c2)ccn1` is reported as 0.0729 µM (MTT; 72 h).
With `COc1ccc(COC[C@@](O)(CNCc2ccc(F)cc2)[C@@H]2CC[C@@H](C)C[C@H]2OCc2ccc(OC)cc2)cc1` the inhibition was 99.2% (MTT; 30 µM; 72 h).
`CC(C)CS(=O)(=O)NCc1cccc(-c2ccc3c(NC(=O)CC4CC4)n[nH]c3c2)c1` gave an IC50 of 60 µM (ATP luminescence; 48 h).
The inhibition of `Cc1cccc(/C=C/C(=O)Nc2cc(-c3ccnc(N4CCOCC4)c3)ccn2)c1` is reported as 79.3% (MTT; 5 µM).
The viability of `CCNC(=S)NNC(=O)COc1ccc2c(C)c(CC)c(=O)oc2c1C` is reported as 9.96% (MTT; 500 µg/mL).
`O=C(C=Cc1cccc(F)c1)Nc1cc(-c2ccnc(N3CCC(O)CC3)c2)ccn1` gave an inhibition of 78.3% (MTT; 5 µM).
`C[C@@H]1CC[C@@H]([C@](C)(O)CNCc2cccc(F)c2)[C@H](OCc2ccccc2)C1` gave an inhibition of 41.5% (MTT; 10 µM; 72 h).
With `Nc1ccccc1NC(=O)c1ccc(CNc2ccc(NC3=C(Cl)C(=O)c4ncccc4C3=O)cc2)cc1` the IC50 was 2.44 µM (MTT; 48 h).
With `C=C(COCc1ccc(F)cc1)[C@@H]1CC[C@@H](C)C[C@H]1OCc1ccc(F)cc1` the inhibition was 25% (MTT; 30 µM; 72 h).
For `O=C(NO)c1ccc(CNc2ccc(NC3=C(Cl)C(=O)c4cccnc4C3=O)cc2)cc1-c1ccccc1`, the IC50 was 2.5 µM (MTT; 48 h).
For `Cc1cc(NC(=O)C=Cc2ccccc2)cc(-c2ccnc(N3CCC(CO)CC3)c2)c1`, the inhibition was 59.8% (MTT; 5 µM).
With `CC(=NNC(=O)COc1ccc2c(C)c(Cc3ccccc3)c(=O)oc2c1C)c1ccc(Br)cc1` the viability was 22.8% (MTT; 250 µg/mL).
For `C[C@@H]1CC[C@@H]([C@](O)(CNCc2ccc(F)cc2)COCc2ccc(F)cc2)[C@H](OCc2ccc(F)cc2)C1`, the inhibition was 95% (MTT; 30 µM; 72 h).
The inhibition of `Cc1cc(NC(=O)C=Cc2ccccc2)cc(-c2ccnc(N3CCOCC3)c2)c1` is reported as 17.7% (MTT; 5 µM).
With `C=CCOc1ccc2c(C)c(CC)c(=O)oc2c1C` the viability was 99.7% (MTT; 31.25 µg/mL).
The GI50 of `O=C(O)c1cccnc1Nc1cccc(C(F)(F)F)c1` is reported as over 30 µM (SRB; 48 h).
With `C[C@@H]1CC[C@@H]([C@@](O)(CNCc2cccc3ccccc23)COCc2ccccc2)[C@H](OCc2ccccc2)C1` the inhibition was 83% (MTT; 10 µM; 72 h).
`CCc1c(C)c2ccc(OCc3nnc(S)n3N)c(C)c2oc1=O` gave a viability of 2.85% (MTT; 500 µg/mL).
With `O=C(/C=C/c1ccc(F)cc1)Nc1cc(-c2ccnc(N3CCC(O)CC3)c2)ccn1` the inhibition was 63% (MTT; 5 µM).
With `COc1cc2c3c(n(CCCN4CCOCC4)c(=O)c2cc1OC)-c1nc2c(cc1C3=O)OCO2` the IC50 was over 2 µM (MTS; 72 h).
`C[C@@H]1CC[C@@H]([C@](C)(O)CNCc2ccccc2)[C@H](OCc2ccccc2)C1` gave an inhibition of 78.9% (MTT; 30 µM; 72 h).
`COc1cc2c3c(n(CCCNCCO)c(=O)c2cc1OC)-c1nc2c(cc1C3=O)OCO2` has an IC50 of 0.806 µM (MTS; 72 h).
`O=C(O)c1ccccc1Nc1cccc(C(F)(F)F)c1` has a GI50 of over 30 µM (SRB; 48 h).
`COc1ccc(CNC[C@](O)(COCc2ccc(F)cc2)[C@@H]2CC[C@@H](C)C[C@H]2OCc2ccc(F)cc2)cc1` has an inhibition of 99.6% (MTT; 10 µM; 72 h).
`O=C(CCc1ccccc1)Nc1cc(-c2ccnc(N3CCC(O)CC3)c2)ccn1` gave an inhibition of 78.9% (MTT; 5 µM).
`CCc1c(C)c2ccc(OCC(=O)NN=Cc3ccc([N+](=O)[O-])cc3)cc2oc1=O` has a viability of 36.3% (MTT; 31.25 µg/mL).
`Cc1cc(NC(=O)C=Cc2ccccc2)cc(-c2ccnc(N3CCC(O)CC3)c2)c1` has an inhibition of 55% (MTT; 5 µM).
With `CCc1c(C)c2ccc(OCC=Cc3ccccc3)c(C)c2oc1=O` the viability was 87.1% (MTT; 125 µg/mL).
For `O=[N+]([O-])c1ccc2c(c1)S(=O)(=O)C=C2`, the IC50 was 1.3 µM (ATP luminescence; 72 h).
`C=CC(=O)c1cccnc1Nc1cc(C(F)(F)F)ccc1OCc1ccccc1` gave a GI50 of 18.3 µM (SRB; 48 h).
For `C=CCNC(=S)NNC(=O)COc1ccc2c(C)c(CC)c(=O)oc2c1C`, the viability was 3% (MTT; 500 µg/mL).
